Values joined by “and” are separate entries in the source; they are usually repeats but may differ in a detail not shown here. Identical values can stand only once.
Legend:
[1] = Proliferative activity against Shionogi (AR+) cells at 0.1 uM concentration; assay type: functional
[2] = Proliferative activity against Shionogi (AR+) cells at 1 uM concentration; assay type: functional
[3] = molecular target: T1, 17-beta-hydroxysteroid dehydrogenase type 3 (Homo sapiens, UniProt P37058); assay: Concentration to inhibit 50% activity of the Type-3 17-beta- hydroxysteroid dehydrogenase
T1 sequence (P37058 whole entry): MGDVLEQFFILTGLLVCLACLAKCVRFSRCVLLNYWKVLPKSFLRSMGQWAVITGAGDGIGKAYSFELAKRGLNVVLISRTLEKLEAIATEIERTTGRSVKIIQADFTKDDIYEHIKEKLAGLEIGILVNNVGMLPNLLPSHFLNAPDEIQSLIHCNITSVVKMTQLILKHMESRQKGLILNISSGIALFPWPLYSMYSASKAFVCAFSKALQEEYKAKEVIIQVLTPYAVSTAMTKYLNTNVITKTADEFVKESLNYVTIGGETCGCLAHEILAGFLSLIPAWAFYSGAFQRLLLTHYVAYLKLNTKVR
Method in brief: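 Microsomal fraction from HEK-293 cells transfected with type 3 17β-HSD, prepared by sonication and differential centrifugation (10 000g, then 100 000g) in 50 mM sodium phosphate pH 7.4, 20% glycerol, 1 mM EDTA. Incubated at 37 °C with 5 mM NADPH, 0.05 μM [14C]Δ4-dione and a range of inhibitor concentrations. Labeled testosterone formed is measured; IC50 is computed from the 50% inhibition point.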

[4] = molecular target: T1, 17-beta-hydroxysteroid dehydrogenase type 3; assay: Ability to inhibit the Type-3 17-beta- hydroxysteroid dehydrogenase activity transfected in human embryonic kidney (HEK)-293 cells experiment 2; assay type: cell-based, HEK293
[5] = molecular target: T1, 17-beta-hydroxysteroid dehydrogenase type 3; assay: Ability to inhibit the Type-3 17-beta- hydroxysteroid dehydrogenase activity transfected in human embryonic kidney (HEK)-293 cells experiment 3; assay type: cell-based, HEK293
[6] = Proliferative activity against Shionogi(AR+) cells at 1 uM concentration; assay type: functional
[7] = Proliferative activity against Shionogi(AR+) cells at 0.1 uM concentration; assay type: functional
[8] = molecular target: T1, 17-beta-hydroxysteroid dehydrogenase type 3; assay: The ability to inhibit the Type-3 17-beta- hydroxysteroid dehydrogenase activity in transfected human embryonic kidney (HEK)-293 cells experiment 3; assay type: cell-based, HEK293
Method in brief: (§1)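 Type 3 17β-HSD expressed by calcium phosphate transfection in HEK-293 cells. Cells sonicated in 50 mM sodium phosphate pH 7.4 with 20% glycerol and 1 mM EDTA, then spun at 10 000g for 1 h; the 100 000g microsomal pellet is the enzyme source. Assay at 37 °C in the same buffer with 5 mM NADPH and 0.05 μM [14C]Δ4-dione. Labeled testosterone formed is measured; […].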

[9] = molecular target: T1, 17-beta-hydroxysteroid dehydrogenase type 3; assay: The ability to inhibit the Type-3 17-beta- hydroxysteroid dehydrogenase activity in transfected human embryonic kidney (HEK)-293 cells experiment 2; assay type: cell-based, HEK293; method in brief: as §1

Row | SMILES | inhibition at 0.1 µM [1] | inhibition at 1 µM [2] | IC50 [3] | inhibition at 1 µM [6] | inhibition at 0.1 µM [7] | also measured
1 | C[C@]12CC[C@](O)(CN(CC3CCCCC3)C(=O)C3CC3)CC1CC[C@@H]1[C@@H]2CC[C@]2(C)C(=O)CC[C@@H]12 (stereo partly drawn) | 1% | 0% | 85 nM |  |  | 
2 | C[C@]12CCC(=O)C=C1CC[C@@H]1[C@@H]2CC[C@]2(C)C(=O)CC[C@@H]12 [ANDROSTENEDIONE] |  |  |  |  |  | IC50 [4]: 650 nM; IC50 [5]: 489 nM
3 | C[C@]12CC[C@@]3(CC1CC[C@@H]1[C@@H]2CC[C@]2(C)C(=O)CC[C@@H]12)CN(CC(CN1CCOCC1)OC(=O)CCC1CCCC1)C(=O)O3 (stereo partly drawn) |  |  | 74 nM | 6% | 4% | 
4 | C[C@]12CC[C@](O)(Cc3ccccc3)CC1CC[C@@H]1[C@@H]2CC[C@]2(C)C(=O)CC[C@@H]12 (stereo partly drawn) |  |  |  | 100% | 27% | IC50 [8]: 98 nM
5 | C[C@]12CC[C@@H](O)C[C@H]1CC[C@@H]1[C@@H]2CC[C@]2(C)C(=O)CC[C@@H]12 [ETIOCHOLANOLONE] |  |  |  | 2% | 14% | IC50 [8]: 182 nM
6 | CCCC(=O)N(CC1C2CC3CC(C2)CC1C3)C[C@@]1(O)CC[C@@]2(C)C(CC[C@@H]3[C@@H]2CC[C@]2(C)C(=O)CC[C@@H]32)C1 (stereo partly drawn) | 7% | 96% | 35 nM and 57 nM |  |  | 
7 | CCCCCCCCN(C[C@@]1(O)CC[C@@]2(C)C(CC[C@@H]3[C@@H]2CC[C@]2(C)C(=O)CC[C@@H]32)C1)C(=O)C1CC1 (stereo partly drawn) | 0% | 0% |  |  |  | IC50 [9]: 57 nM
8 | CCCCN(CC1C2CC3CC(C2)CC1C3)C[C@@]1(O)CC[C@@]2(C)C(CC[C@@H]3[C@@H]2CC[C@]2(C)C(=O)CC[C@@H]32)C1 (stereo partly drawn) |  |  | 80 nM | 7% | 3% | 
